# Measurements: PMC6392825 (ChemistryOpen, 2019)
# Columns and labels:
# [1] = Chemical antioxidant capacity, FRAP assay
# HepG2 [2] = experiment: Cytotoxicity, mitochondrial activity; assay type: cell-based; conditions: Homo sapiens, HepG2, 72 h, read-out: IC50 MTT
# Outline: (§1)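 Seeded at 20000 cells/well in DMEM and grown 24 h at 37 °C, 10% CO2. Medium was then replaced with serum-free medium holding test compound (25 mM DMSO stock) at various concentrations for 72 h, in triplicate; doxorubicin was the positive control. MTT (5 mg/mL stock in PBS) added for 2 h, formazan dissolved in DMSO, A570. IC50 derived from % surviving cells, reported as mean ± SD combined with SRB data.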
# Caco‐2 [3] = experiment: Intracellular ROS assay; assay type: cell-based; conditions: for activity at 1 µM / activity at 10 µM: Homo sapiens, Caco-2, read-out: Intracellular ROS, percentage compared to the untreated control cells (ROS/SRB); for change of intracellular ROS in words: Caco‐2, vs untreated control, 10 and 1 μM
# Outline: (§2)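 Cells seeded at 20000/well and grown 24 h at 37 °C, 10% CO2, then treated with test compound at 10 and 1 μM in serum-free medium. NAC and doxorubicin served as controls. After a PBS wash, cells were loaded with 20 μM DCFH-DA for 30 min, washed, and held 1 h in phenol red-free DMEM. Fluorescence read at ex 485/em 535 nm and normalized to SRB in the same well. Reported as % of untreated control, n ≥ 3, two-tailed t-test with unequal variances.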
# HT‐29 [4] = experiment: Cytotoxicity, mitochondrial activity; assay type: cell-based; conditions: Homo sapiens, HT-29, 72 h, read-out: IC50 MTT
# Outline: as §1
# HT‐29 [5] = experiment: Intracellular ROS assay; assay type: cell-based; conditions: for activity at 1 µM / activity at 10 µM: Homo sapiens, HT-29, read-out: Intracellular ROS, percentage compared to the untreated control cells (ROS/SRB); for change of intracellular ROS in words: HT‐29, vs untreated control, 10 and 1 μM
# Outline: as §2
# EA.hy926 [6] = experiment: Cytotoxicity, mitochondrial activity; assay type: cell-based; conditions: Homo sapiens, EA.hy 926, 72 h, read-out: IC50 MTT
# Outline: as §1
# [7] = Water solubility, shake flask method, 0.1 M phosphate buffer pH 6.8; assay type: physicochemical; conditions: 37 °C, pH 6.8, aqueous buffer, thermodynamic from solid
# Caco‐2 [8] = experiment: Cytotoxicity, mitochondrial activity; assay type: cell-based; conditions: Homo sapiens, Caco-2, 72 h, read-out: IC50 MTT
# Outline: as §1
# EA.hy926 [9] = experiment: Cell growth inhibition, protein content; assay type: cell-based; conditions: Homo sapiens, EA.hy 926, 72 h, read-out: IC50 SRB
# Outline: (§3)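 Cell lines from ATCC, grown in DMEM+glutamax with 1% NEAA, 1% P/S and 10% FBS at 37 °C, 10% CO2. Seeded at 20000 cells/well for 24 h, then exposed to test compound (25 mM DMSO stock) for three days. Fixed with cold TCA for 1 h at 4 °C, stained 30 min with 0.4% SRB in 1% acetic acid, dissolved in 10 mM Tris, A490. Triplicate; IC50 given as mean ± SD combined with MTT data (n ≥ 3).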
# HepG2 [10] = experiment: Intracellular ROS assay; assay type: cell-based; conditions: for activity at 1 µM / activity at 10 µM: Homo sapiens, HepG2, read-out: Intracellular ROS, percentage compared to the untreated control cells (ROS/SRB); for change of intracellular ROS in words: HepG2, vs untreated control, 10 and 1 μM
# Outline: as §2
# Caco‐2 [11] = experiment: Cell growth inhibition, protein content; assay type: cell-based; conditions: Homo sapiens, Caco-2, 72 h, read-out: IC50 SRB
# Outline: as §3
# EA.hy926 [12] = experiment: Intracellular ROS assay; assay type: cell-based; conditions: for activity at 1 µM / activity at 10 µM: Homo sapiens, EA.hy 926, read-out: Intracellular ROS, percentage compared to the untreated control cells (ROS/SRB)
# Outline: as §2
# HT‐29 [13] = experiment: Cell growth inhibition, protein content; assay type: cell-based; conditions: Homo sapiens, HT-29, 72 h, read-out: IC50 SRB
# Outline: as §3
# HepG2 [14] = experiment: Cell growth inhibition, protein content; assay type: cell-based; conditions: Homo sapiens, HepG2, 72 h, read-out: IC50 SRB
# Outline: as §3
SMILES,FRAP (curcumin equivalent per μM) [1],IC50 (HepG2 [2]),activity at 1 µM (Caco‐2 [3]),activity at 10 µM (Caco‐2 [3]),IC50 (HT‐29 [4]),activity at 1 µM (HT‐29 [5]),activity at 10 µM (HT‐29 [5]),FRAP (Trolox equivalent per μM) [1],IC50 (EA.hy926 [6]),solubility at 90 min [7],solubility at 24 h [7],IC50 (Caco‐2 [8]),IC50 (EA.hy926 [9]),activity at 1 µM (HepG2 [10]),activity at 10 µM (HepG2 [10]),IC50 (Caco‐2 [11]),activity at 1 µM (EA.hy926 [12]),activity at 10 µM (EA.hy926 [12]),IC50 (HT‐29 [13]),IC50 (HepG2 [14]),further results
"Cc1c(C)c2c(c(C)c1O)CCC(C)(C(=O)O)O2 (stereo not shown) [Trolox, reference compound]",1.00 curcumin equivalent per μM,–,–,–,–,–,–,–,–,–,–,–,–,–,–,–,–,–,–,–,–
"O=C(/C=C(O)/C=C/c1ccc[nH]1)/C=C/c1c[nH]c2ccccc12 [3 l, (1E,4Z,6E)‐5‐Hydroxy‐1‐(1H‐indol‐3‐yl)‐7‐(1H‐pyrrol‐2‐yl)hepta‐1,4,6‐trien‐3‐one]",0.27 curcumin equivalent per μM,16.5 ± 0.4 µM,410 ± 31.9%,767.2 ± 4.1%,10.5 ± 0.1 µM,152 ± 8.8%,558 ± 96.3%,0.29 Trolox equivalent per μM,3.3 ± 0.1 µM,12.2 ± 0.3 µM,12 ± 0.7 µM,6.5 ± 0.2 µM,4.2 ± 0.3 µM,600 ± 61.8%,998 ± 60.2%,10.1 ± 0.5 µM,438 ± 46.1%,826 ± 22.7%,10 ± 0.1 µM,9.8 ± 0.3 µM,–
"O=C1O[C@H]([C@@H](O)CO)C(O)=C1O [Ascorbic acid, ascorbic acid, reference compound]",0.57 curcumin equivalent per μM,–,–,–,–,–,–,0.60 Trolox equivalent per μM,–,–,–,–,–,–,–,–,–,–,–,–,–
"O=C(/C=C(O)/C=C/c1cccnc1)/C=C/c1c[nH]c2ccccc12 [3 h, (1E,4Z,6E)‐5‐Hydroxy‐1‐(1H‐indol‐3‐yl)‐7‐(pyridin‐3‐yl)hepta‐1,4,6‐trien‐3‐one]",0.12 curcumin equivalent per μM,5 ± 0.3 µM,111 ± 3.2%,128 ± 8.2%,6.4 ± 0.8 µM,82.3 ± 1.5%,95.6 ± 4.2%,0.13 Trolox equivalent per μM,6.2 ± 0.3 µM,5.3 ± 0.1 µM,5.4 ± 0.1 µM,6.7 ± 0.4 µM,2.9 ± 0.1 µM,115 ± 4.5%,112 ± 4.9%,10.3 ± 0.1 µM,97.9 ± 9.8%,107 ± 5.3%,34.6 ± 0.8 µM,10.2 ± 0.4 µM,change of intracellular ROS in words (HepG2 [10]): significantly increased ROS production
"COc1cc(/C=C/c2cc(/C=C/c3cccnc3)[nH]n2)ccc1O [4 a, 2‐Methoxy‐4‐{(E)‐2‐[5‐((E)‐2‐(pyridin‐3‐yl)vinyl)‐1H‐pyrazol‐3‐yl]vinyl}phenol]",0.55 curcumin equivalent per μM,11.2 ± 0.1 µM,79.1 ± 8.8%,86.7 ± 2%,> 75 µM,61.3 ± 6.9%,84.8 ± 3.8%,0.57 Trolox equivalent per μM,18.5 ± 1.3 µM,8.8 ± 0.4 µM,7.7 ± 0.7 µM,53.7 ± 6.1 µM,60.7 ± 0.7 µM,88.4 ± 6.3%,83.1 ± 5.5%,18.7 ± 1.2 µM,–,97.3 ± 7.3%,24 ± 1.6 µM,> 75 µM,"change of intracellular ROS in words (Caco‐2 [3]): significantly decreased ROS production; change of intracellular ROS in words (HT‐29 [5]): significantly decreased ROS signal; antioxidant activity in words, FRAP [1]: comparable to ascorbic acid"
"CC(=O)N[C@@H](CS)C(=O)O [NAC, N‐acetyl‐L‐cysteine, reference compound]",–,–,83.7 ± 6.2%,83.5 ± 5.1%,–,82.7 ± 3.4%,75.3 ± 3.3%,–,–,–,–,–,–,77.1 ± 7.8%,63.1 ± 4.3%,–,84.2 ± 4.8%,76.6 ± 8.3%,–,–,"change of intracellular ROS in words (Caco‐2 [3]): significant decrease in ROS generation; change of intracellular ROS in words (HT‐29 [5]): significant decrease in ROS generation; change of intracellular ROS in words (HepG2 [10]): significant decrease in ROS generation; change of intracellular ROS in words (EA.hy926 [12]; EA.hy926, vs untreated control, 10 and 1 μM): significant decrease in ROS generation"
"COc1cc(/C=C/C(=O)/C=C(O)/C=C/c2ccnc3ccccc23)ccc1O [3 d, (1E,4Z,6E)‐5‐Hydroxy‐1‐(4‐hydroxy‐3‐methoxyphenyl)‐7‐(quinolin‐4‐yl)hepta‐1,4,6‐triene‐3‐one]",0.20 curcumin equivalent per μM,44.8 ± 5.5 µM,94.2 ± 5%,108 ± 4.4%,47 ± 1 µM,71.3 ± 4.9%,96.9 ± 8%,0.20 Trolox equivalent per μM,42.3 ± 1.2 µM,3.6 ± 1.1 µM,4.4 ± 1.3 µM,46.3 ± 3.7 µM,60.2 ± 10.4 µM,90.7 ± 7.4%,99.6 ± 11.7%,40.8 ± 1.6 µM,95.6 ± 7%,132 ± 6.5%,47.2 ± 2.2 µM,55.4 ± 0.3 µM,–
"Cc1c(C)c2c(c(C)c1O)CC[C@@](C)(CCC[C@H](C)CCC[C@H](C)CCCC(C)C)O2 [α‐Tocopherol, α‐tocopherol, reference compound]",0.68 curcumin equivalent per μM,–,–,–,–,–,–,0.70 Trolox equivalent per μM,–,–,–,–,–,–,–,–,–,–,–,–,–
"O=C(/C=C(O)/C=C/c1cccs1)/C=C/c1c[nH]c2ccccc12 [3 m, (1E,4Z,6E)‐5‐Hydroxy‐1‐(1H‐indol‐3‐yl)‐7‐(thiophen‐2‐yl)hepta‐1,4,6‐trien‐3‐one]",0.09 curcumin equivalent per μM,4.7 ± 0.2 µM,238 ± 5.5%,295 ± 11.1%,6.9 µM,247 ± 15.5%,337 ± 22%,0.10 Trolox equivalent per μM,4.4 ± 0.4 µM,1.27 µM,1.25 µM,0.5 ± 0.3 µM,8.6 ± 0.5 µM,318 ± 13.2%,424 ± 28.4%,5.7 ± 0.2 µM,344 ± 7.1%,322 ± 9.6%,4.8 ± 0.3 µM,10.8 ± 1.6 µM,–
"COc1cc(/C=C/C(=O)/C=C(O)/C=C/c2cccnc2)ccc1O [3 a, (1E,4Z,6E)‐5‐Hydroxy‐1‐(4‐hydroxy‐3‐methoxyphenyl)‐7‐(pyridin‐3‐yl)hepta‐1,4,6‐triene‐3‐one]",0.40 curcumin equivalent per μM,14.1 ± 0.3 µM,106 ± 8.4%,120 ± 8.7%,17.9 ± 0.1 µM,83.2 ± 3.2%,89.9 ± 4.3%,0.42 Trolox equivalent per μM,8.5 ± 0.4 µM,8.1 ± 1.6 µM,14.5 ± 1.1 µM,14.6 ± 2 µM,3.8 µM,116 ± 12.8%,82.3 ± 1.9%,25 ± 1.8 µM,123 ± 9.5%,95.5 ± 5.1%,20.9 ± 0.9 µM,16.8 ± 0.9 µM,change of intracellular ROS in words (Caco‐2 [3]): significantly increased ROS production; change of intracellular ROS in words (HT‐29 [5]): significantly decreased ROS signal; change of intracellular ROS in words (HepG2 [10]): significantly decreased ROS signal
"O=C(/C=C(O)/C=C/c1ccc2ccccc2n1)/C=C/c1c[nH]c2ccccc12 [3 k, (1E,4Z,6E)‐5‐Hydroxy‐1‐(1H‐indol‐3‐yl)‐7‐(quinolin‐2‐yl)hepta‐1,4,6‐trien‐3‐one]",0.19 curcumin equivalent per μM,56.2 ± 1.6 µM,162 ± 21.7%,168 ± 28.1%,42 ± 2 µM,112 ± 10.8%,116 ± 7.1%,0.20 Trolox equivalent per μM,38.3 ± 1.7 µM,8.1 ± 0.1 µM,9.6 ± 0.8 µM,44.7 ± 2.1 µM,53.2 ± 1.3 µM,156 ± 13%,197 ± 24.6%,47.5 ± 0.2 µM,120 ± 9.2%,126 ± 5.6%,43.8 ± 0.9 µM,54.1 ± 1 µM,–
